The source made the active and inactive calls.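 Rule for the calls: active = binding altered by at least 10% in every panel; inactive = the rest.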
Test system: aryl hydrocarbon receptor (Cavia porcellus)
Experiment: AhR activators driving DRE binding, late-stage follow-up, counter-screen for AhR activator project, biochemical, radiometric EMSA, guinea pig liver cytosol (AID 624402)
Settings: stronger effect = higher value
In short: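 System: guinea pig hepatic cytosol, AhR. Probe or stimulus: Poly dIdC and [32P]-DRE probe. Repeats: triplicates. Doses: 10 µM test compound. Medium: HEDG, pH 7.5. Schedule: 2.5 h compound exposure at room temperature, 15 min per later addition. Control set: 20 nM TCDD reference. Technique: radiometric EMSA, phosphorimaging.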

With `CCOC(=O)c1c(C)nn(-c2cc(Cl)ccc2Cl)c1C` the inhibition (run 1, at 10 µM) was 8.4% (inactive) and the inhibition (run 2, at 10 µM) was 5.4% (inactive).

Work on `O=C(CSc1nc2ccccc2s1)Nc1ccccn1` yielded an inhibition (run 1, at 10 µM) of 41.3% and an inhibition (run 2, at 10 µM) of 38.5%.

For `O=C(CSc1nc(-c2ccc(F)cc2)cs1)Nc1ccccn1`, the inhibition (run 1, at 10 µM) was 9.5% (inactive) and the inhibition (run 2, at 10 µM) was 7.1% (inactive).

In the case of `COc1ccc(NC(=O)c2ccc(C(=O)Nc3ccc(OC)cc3OC)nc2)c(OC)c1`, the inhibition (run 1, at 10 µM) is reported as 6.9% (inactive) and the inhibition (run 2, at 10 µM) is reported as 11.8% (inactive).

For `CCOc1ccccc1NC(=O)c1ccc(C(=O)Nc2ccccc2OCC)nc1`, the inhibition (run 1, at 10 µM) was 6.4% (inactive) and the inhibition (run 2, at 10 µM) was 4.4% (inactive).

With `Cc1ccc(-c2cc(-c3cccc(F)c3)n[nH]2)c(O)c1` the inhibition (run 1, at 10 µM) was 42.7% and the inhibition (run 2, at 10 µM) was 39.8%.

In the case of `Cc1cccc(C)c1NC(=O)c1ccc(C(=O)Nc2c(C)cccc2C)nc1`, the inhibition (run 1, at 10 µM) is reported as 8.6% (inactive) and the inhibition (run 2, at 10 µM) is reported as 9% (inactive).

In the case of `Cc1cc(Br)cc(C)c1Nc1ccnc(Nc2ccc(C#N)cc2)n1`, the inhibition (run 1, at 10 µM) is reported as 5.8% (inactive) and the inhibition (run 2, at 10 µM) is reported as 5.3% (inactive).

Work on `CN(Cc1cc(-c2cccs2)n[nH]1)Cc1coc2ccccc2c1=O` yielded an inhibition (run 1, at 10 µM) of 22.1% and an inhibition (run 2, at 10 µM) of 19%.

Compound `Cc1ccc(-c2cc(-c3ccc(Cl)cc3)n[nH]2)c(O)c1` has an inhibition (run 1, at 10 µM) of 32.8% and an inhibition (run 2, at 10 µM) of 28.8%.

For `Nc1nc(Cl)cc(Nc2ccccc2F)n1`, the inhibition (run 1, at 10 µM) was 15.4% and the inhibition (run 2, at 10 µM) was 12.5%.

In the case of `COc1ccc(Nc2cc(Cl)nc(N)n2)cc1`, the inhibition (run 1, at 10 µM) is reported as 10% (inactive) and the inhibition (run 2, at 10 µM) is reported as 7.1% (inactive).

With `Cc1cc(Nc2ccc(F)cc2)nc(N)n1` the inhibition (run 1, at 10 µM) was 9.6% (inactive) and the inhibition (run 2, at 10 µM) was 5.6% (inactive).

`O=C(CSc1nc2ccccc2s1)Nc1ccc(Cl)cn1` gave an inhibition (run 1, at 10 µM) of 16.3% and an inhibition (run 2, at 10 µM) of 19.4%.

In the case of `Cc1ccc(NC(=O)c2ccc(C(=O)Nc3ccc(C)cc3C)nc2)c(C)c1`, the inhibition (run 1, at 10 µM) is reported as 13.3% and the inhibition (run 2, at 10 µM) is reported as 9.3% (inactive).

`Cc1ccc(-c2cc(-c3ccc(F)cc3)n[nH]2)c(O)c1` was tested, and the inhibition (run 1, at 10 µM) was 50.8% and the inhibition (run 2, at 10 µM) was 47.5%.

With `COc1ccc(Nc2cc(Cl)nc(N)n2)cc1OC` the inhibition (run 1, at 10 µM) was 7.5% (inactive) and the inhibition (run 2, at 10 µM) was 5.6% (inactive).

`Cc1ccc(O)c(-c2cc(-c3ccccc3Cl)[nH]n2)c1` showed an inhibition (run 1, at 10 µM) of 58.4% and an inhibition (run 2, at 10 µM) of 51.9%.

With `COc1ccc(O)c(-c2cc(-c3cccs3)[nH]n2)c1` the inhibition (run 1, at 10 µM) was 6.4% (inactive) and the inhibition (run 2, at 10 µM) was 5.5% (inactive).

In the case of `COc1ccc(Cl)cc1NC(=O)c1ccc(C(=O)Nc2cc(Cl)ccc2OC)nc1`, the inhibition (run 1, at 10 µM) is reported as 9.7% (inactive) and the inhibition (run 2, at 10 µM) is reported as 8.4% (inactive).

With `Nc1nc(Cl)cc(Nc2ccc(Oc3ccccc3)cc2)n1` the inhibition (run 1, at 10 µM) was 10.9% (inactive) and the inhibition (run 2, at 10 µM) was 8.5% (inactive).

With `Cc1cccc(NC(=O)c2cc(-c3ccc(C)cc3O)n[nH]2)c1` the inhibition (run 1, at 10 µM) was 8.2% (inactive) and the inhibition (run 2, at 10 µM) was 4.3% (inactive).

`Cc1csc(SCC(=O)Nc2ccccn2)n1` was tested, and the inhibition (run 1, at 10 µM) was 6.2% (inactive) and the inhibition (run 2, at 10 µM) was 6.7% (inactive).

In the case of `COc1ccc(-c2cc(-c3ccc(C)cc3O)[nH]n2)cc1`, the inhibition (run 1, at 10 µM) is reported as 4.8% (inactive) and the inhibition (run 2, at 10 µM) is reported as 3.2% (inactive).

In the case of `Cc1ccnc(NC(=O)CSc2nc3ccccc3s2)c1`, the inhibition (run 1, at 10 µM) is reported as 19.7% and the inhibition (run 2, at 10 µM) is reported as 17.3%.

— PubChem BioAssay AID624402 (The Scripps Research Institute Molecular Screening Center, 2012)
